Source: ChEMBL document CHEMBL5303300, “EUbOPEN Chemogenomics Library - Multiplex” (2023)
Several values for one entry are separate records, joined by “and”; a condition that tells them apart may be missing. Identical values can stand only once.

Test system: Fibroblast
Experiment: Multiplex assay against human fibroblast
Format: toxicity, cell-based
Settings: number of replicates 2
Summary of the method: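 Cells were classed with CellPathfinder machine-learning gating, first as Hoechst high-intensity objects or normal cells, then (normal cells) as healthy, pyknosed or fragmented nuclei, and finally (pyknosed cells) as mitotic or apoptotic. Staining of live cells at seeding used Hoechst33342, BioTracker Green Microtubule Cytoskeleton Dye, MitoTracker Red and Annexin V Alexa Fluor 680, with imaging on a CQ1 microscope at 37°C and 5% CO2 after compound addition. Tubulin, mitochondrial-mass and membrane-permeability phenotypes are per cents of healthy-nucleus cells.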

[1] = 12 h, 1 µM, compound concentration 1 uM
[2] = 12 h, 10 µM, compound concentration 10 uM
[3] = 24 h, 1 µM, compound concentration 1 uM
[4] = 24 h, 10 µM, compound concentration 10 uM
[5] = 48 h, 1 µM, compound concentration 1 uM
[6] = 48 h, 10 µM, compound concentration 10 uM

COc1nc2ccc([C@@](O)(c3ccc(Cl)cc3)c3cncn3C)cc2c(Cl)c1Cc1ccc(-n2cccn2)cc1 [JNJ-53721590]
Population Apoptotic (%) [1]: 30%
Population Fragmented Nuclei (%) [1]: 6% and 11%
Population Healthy Nuclei (%) [1]: 68% and 55%
Population Hoechst High Intensity Objects (%) [1]: 0%
Population Membrane Permeable-Phenotype (%) [1]: 9% and 11%
Population Mitochondria Different-Phenotype (%) [1]: 2% and 1%
Population Mitotic Cells (%) [1]: 69%
Population Normal (%) [1]: 100%
Population Pyknosed Nuclei (%) [1]: 24% and 32%
Population Tubulin-Different-Phenotype (%) [1]: 38% and 37%
Total Cell Count [1]: 210 and 189
Population Apoptotic (%) [2]: 37% and 45%
Population Fragmented Nuclei (%) [2]: 14% and 7%
Population Healthy Nuclei (%) [2]: 63% and 67%
Population Hoechst High Intensity Objects (%) [2]: 0%
Population Membrane Permeable-Phenotype (%) [2]: 20%
Population Mitochondria Different-Phenotype (%) [2]: 5% and 3%
Population Mitotic Cells (%) [2]: 62% and 55%
Population Normal (%) [2]: 99% and 100%
Population Pyknosed Nuclei (%) [2]: 21% and 24%
Population Tubulin-Different-Phenotype (%) [2]: 73%
Total Cell Count [2]: 206 and 241
Population Apoptotic (%) [3]: 62% and 56%
Population Fragmented Nuclei (%) [3]: 6% and 14%
Population Healthy Nuclei (%) [3]: 68% and 62%
Population Hoechst High Intensity Objects (%) [3]: 0%
Population Membrane Permeable-Phenotype (%) [3]: 3% and 10%
Population Mitochondria Different-Phenotype (%) [3]: 2% and 9%
Population Mitotic Cells (%) [3]: 37% and 43%
Population Normal (%) [3]: 100%
Population Pyknosed Nuclei (%) [3]: 25% and 23%
Population Tubulin-Different-Phenotype (%) [3]: 31% and 37%
Total Cell Count [3]: 199 and 197
Population Apoptotic (%) [4]: 51% and 70%
Population Fragmented Nuclei (%) [4]: 20% and 12%
Population Healthy Nuclei (%) [4]: 62% and 60%
Population Hoechst High Intensity Objects (%) [4]: 0%
Population Membrane Permeable-Phenotype (%) [4]: 9% and 6%
Population Mitochondria Different-Phenotype (%) [4]: 18% and 20%
Population Mitotic Cells (%) [4]: 48% and 29%
Population Normal (%) [4]: 100% and 99%
Population Pyknosed Nuclei (%) [4]: 16% and 27%
Population Tubulin-Different-Phenotype (%) [4]: 75% and 69%
Total Cell Count [4]: 218 and 241
Population Apoptotic (%) [5]: 85% and 72%
Population Fragmented Nuclei (%) [5]: 10% and 13%
Population Healthy Nuclei (%) [5]: 72% and 67%
Population Hoechst High Intensity Objects (%) [5]: 0%
Population Membrane Permeable-Phenotype (%) [5]: 3% and 2%
Population Mitochondria Different-Phenotype (%) [5]: 0% and 1%
Population Mitotic Cells (%) [5]: 14% and 27%
Population Normal (%) [5]: 100%
Population Pyknosed Nuclei (%) [5]: 17% and 19%
Population Tubulin-Different-Phenotype (%) [5]: 20% and 15%
Total Cell Count [5]: 205
Population Apoptotic (%) [6]: 87%
Population Fragmented Nuclei (%) [6]: 26% and 18%
Population Healthy Nuclei (%) [6]: 64%
Population Hoechst High Intensity Objects (%) [6]: 0%
Population Membrane Permeable-Phenotype (%) [6]: 1% and 2%
Population Mitochondria Different-Phenotype (%) [6]: 7% and 8%
Population Mitotic Cells (%) [6]: 12%
Population Normal (%) [6]: 99% and 100%
Population Pyknosed Nuclei (%) [6]: 9% and 16%
Population Tubulin-Different-Phenotype (%) [6]: 63% and 53%
Total Cell Count [6]: 247 and 282

Cc1cccc(S(=O)(=O)N(C)[C@H](C)CCN2CCC(C)CC2)c1.Cl
Population Apoptotic (%) [1]: 34% and 44%
Population Fragmented Nuclei (%) [1]: 11% and 9%
Population Healthy Nuclei (%) [1]: 67% and 73%
Population Hoechst High Intensity Objects (%) [1]: 0%
Population Membrane Permeable-Phenotype (%) [1]: 8% and 4%
Population Mitochondria Different-Phenotype (%) [1]: 1% and 3%
Population Mitotic Cells (%) [1]: 65% and 55%
Population Normal (%) [1]: 100%
Population Pyknosed Nuclei (%) [1]: 20% and 17%
Population Tubulin-Different-Phenotype (%) [1]: 16% and 10%
Total Cell Count [1]: 140 and 163
Population Apoptotic (%) [2]: 42% and 46%
Population Fragmented Nuclei (%) [2]: 16% and 8%
Population Healthy Nuclei (%) [2]: 70% and 80%
Population Hoechst High Intensity Objects (%) [2]: 0%
Population Membrane Permeable-Phenotype (%) [2]: 6% and 4%
Population Mitochondria Different-Phenotype (%) [2]: 2% and 1%
Population Mitotic Cells (%) [2]: 57% and 53%
Population Normal (%) [2]: 100%
Population Pyknosed Nuclei (%) [2]: 13% and 10%
Population Tubulin-Different-Phenotype (%) [2]: 35% and 13%
Total Cell Count [2]: 187 and 145
Population Apoptotic (%) [3]: 50% and 54%
Population Fragmented Nuclei (%) [3]: 16% and 13%
Population Healthy Nuclei (%) [3]: 61% and 71%
Population Hoechst High Intensity Objects (%) [3]: 1% and 0%
Population Membrane Permeable-Phenotype (%) [3]: 8% and 2%
Population Mitochondria Different-Phenotype (%) [3]: 1% and 0%
Population Mitotic Cells (%) [3]: 50% and 45%
Population Normal (%) [3]: 98% and 100%
Population Pyknosed Nuclei (%) [3]: 22% and 15%
Population Tubulin-Different-Phenotype (%) [3]: 14% and 9%
Total Cell Count [3]: 144 and 156
Population Apoptotic (%) [4]: 50% and 53%
Population Fragmented Nuclei (%) [4]: 13% and 9%
Population Healthy Nuclei (%) [4]: 76% and 81%
Population Hoechst High Intensity Objects (%) [4]: 0%
Population Membrane Permeable-Phenotype (%) [4]: 6% and 1%
Population Mitochondria Different-Phenotype (%) [4]: 2% and 0%
Population Mitotic Cells (%) [4]: 50% and 46%
Population Normal (%) [4]: 100%
Population Pyknosed Nuclei (%) [4]: 10% and 9%
Total Cell Count [4]: 177 and 144
Population Apoptotic (%) [5]: 58% and 73%
Population Fragmented Nuclei (%) [5]: 15%
Population Healthy Nuclei (%) [5]: 63% and 72%
Population Hoechst High Intensity Objects (%) [5]: 0%
Population Membrane Permeable-Phenotype (%) [5]: 4% and 1%
Population Mitochondria Different-Phenotype (%) [5]: 2% and 0%
Population Mitotic Cells (%) [5]: 41% and 26%
Population Normal (%) [5]: 100%
Population Pyknosed Nuclei (%) [5]: 20% and 11%
Total Cell Count [5]: 139 and 160
Population Apoptotic (%) [6]: 54% and 72%
Population Fragmented Nuclei (%) [6]: 20% and 11%
Population Healthy Nuclei (%) [6]: 74% and 81%
Population Hoechst High Intensity Objects (%) [6]: 0%
Population Membrane Permeable-Phenotype (%) [6]: 2%
Population Mitochondria Different-Phenotype (%) [6]: 0%
Population Mitotic Cells (%) [6]: 45% and 27%
Population Normal (%) [6]: 100%
Population Pyknosed Nuclei (%) [6]: 5% and 7%
Total Cell Count [6]: 185 and 152
